The record followed here is paper PMC6477682 (Journal of the American Chemical Society, 2018).

The subject of one assay is S. aureus. As to the kind of experiment: Photoinactivation. The note with it: at 1 µM and 2 µM, with and without photoirradiation (Figure 4c). The assay is classed as cell-based, Staphylococcus aureus.
For another assay, the system named is LOS- A. baumannii cells. Nature of the assay: Photoinactivation of LOS- A. baumannii. The assay is classed as cell-based, Acinetobacter baumannii. The settings on record: at the same concentrations, with and without photoirradiation (Figure 5c). In a few lines: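 AB5075-derived LOS− strain grown to OD600~0.7, washed, diluted in PBS (pH 7.4) to ~1×10^8 cfu/mL, incubated 15 min with eosin-conjugated peptide (2 µM) or controls. Half the suspension irradiated 15 min with blue light (120 W lamp, fluorescein filter, 20X objective); the other half kept dark. Plated on LB agar + 10 µg/mL polymyxin b, 24 h. Killing from colony counts vs untreated PBS control; mean of two trials.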

Turning to `O=C1OC2(c3ccccc31)c1cc(Br)c(O)c(Br)c1Oc1c2cc(Br)c(O)c1Br` [eosin], the “S. aureus cell death, controls” value in the assay on S. aureus is given as “did not elicit cell death”. In addition, the “LOS- A. baumannii cell death, controls” value in the assay on LOS- A. baumannii cells was “did not elicit A. baumannii cell death”.
